In ChEMBL document CHEMBL1275351, “Novel spirotetracyclic zwitterionic dual H(1)/5-HT(2A) receptor antagonists for the treatment of sleep disorders” (J Med Chem, 2010):

Columns and labels:
Rattus norvegicus [1] = test: Ex vivo displacement of [3H]pyrilamine from histamine H1 receptor in Sprague-Dawley rat cerebral cortex at 10 mg/kg, po by imaging analysis; assay type: functional
Method in brief: (§1)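 Rats were dosed orally (vehicle 0.5% HPMC) and brains removed 2 h later. 14 μm coronal sections were incubated with 1 nM [3H]pyrilamine in 50 mM Tris-HCl, pH 7.5, for 10 min at room temperature. Nonspecific binding with 10 μM pyrilamine. Phosphoimager read after 7 days; occupancy measured in cortex.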

Rattus norvegicus [2] = test: Ex vivo displacement of [3H]pyrilamine from histamine H1 receptor in Sprague-Dawley rat cerebral cortex at 3 mg/kg, po by imaging analysis; assay type: functional; method in brief: as §1
Rattus norvegicus [3] = test: Hypnotic activity in Sprague-Dawley rat assessed as rapid eye movement sleep at 10 mg/kg, po administered during active phase; assay type: functional
Method in brief: (§2)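 Male Sprague-Dawley rats (275-300 g) carried implanted telemetric EEG/EMG transmitters and were used 3 weeks after surgery. Oral dosing (2 mL/kg) was given 6 h after lights off (CT18) in a randomized crossover versus vehicle. Recording ran for 5 h in 10 s epochs scored by FFT. n = 8, mean ± SEM; one-way ANOVA with Dunnett's test.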

[4] = Half life in Sprague-Dawley rat at 1 mg/kg, iv and 3 mg/kg, po; assay type: ADME, organism-based; details: in vivo
Method in brief: (§3)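 Male Sprague-Dawley rats, cassette dosing. Compounds were given as an iv bolus and as an oral suspension. Blood samples were taken at intervals up to 24 h, processed by protein precipitation and analysed by HPLC-MS/MS.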

Rattus norvegicus [5] = test: Hypnotic activity in Sprague-Dawley rat assessed as total sleep time at 10 mg/kg, po administered during active phase; assay type: functional; method in brief: as §2
[6] = Plasma concentration at Tmax in Sprague-Dawley rat hypnotic model at 10 mg/kg, po administered during active phase; assay type: ADME, organism-based; set-up: dose 10 mg/kg, route oral
[7] = Ratio of drug level in brain to blood in Sprague-Dawley rat at 1 mg/kg, iv and 3 mg/kg, po; assay type: ADME, organism-based; details: read-out: BBR
Method in brief: (§4)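 Male Sprague-Dawley rats, cassette dosing, iv bolus or oral suspension. Blood and brain levels were measured by protein precipitation and HPLC-MS/MS. Brain:blood ratio was taken from AUC0-8h after oral dosing, or at 1 h after iv dosing for one compound.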

Rattus norvegicus [8] = test: Ex vivo displacement of [3H]pyrilamine from histamine H1 receptor in Sprague-Dawley rat cerebral cortex at 1 mg/kg, po by imaging analysis; assay type: functional; method in brief: as §1
Rattus norvegicus [9] = test: Ex vivo displacement of [3H]ketanserin from 5HT2A receptor in Sprague-Dawley rat cerebral cortex at 10 mg/kg, po by imaging analysis; assay type: functional
Method in brief: as §1, with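 “[3H]ketanserin” for “[3H]pyrilamine”, “Tris-HCl with 10 mM MgCl2,” for “Tris-HCl,”, “mianserin.” for “pyrilamine.”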

Rattus norvegicus [10] = test: Ex vivo displacement of [3H]ketanserin from 5HT2A receptor in Sprague-Dawley rat cerebral cortex at 3 mg/kg, po by imaging analysis; assay type: functional
Method in brief: as §1, with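 “[3H]ketanserin” for “[3H]pyrilamine”, “Tris-HCl with 10 mM MgCl2,” for “Tris-HCl,”, “mianserin.” for “pyrilamine.”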

Rattus norvegicus [11] = test: Ex vivo displacement of [3H]ketanserin from 5HT2A receptor in Sprague-Dawley rat cerebral cortex at 1 mg/kg, po by imaging analysis; assay type: functional
Method in brief: as §1, with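 “[3H]ketanserin” for “[3H]pyrilamine”, “Tris-HCl with 10 mM MgCl2,” for “Tris-HCl,”, “mianserin.” for “pyrilamine.”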

[12] = Cmax in Sprague-Dawley rat hypnotic model at 3 mg/kg, po administered during active phase measured after 2 hrs; assay type: ADME, organism-based; set-up: dose 3 mg/kg, route oral; details: in vivo
[13] = Plasma concentration at Tmax in Sprague-Dawley rat hypnotic model at 3 mg/kg, po administered during active phase; assay type: ADME, organism-based; set-up: dose 3 mg/kg, route oral
[14] = biological target: 5-hydroxytryptamine receptor 2A (Rattus norvegicus, UniProt P14842); test: Displacement of [3H]ketanserin from 5HT2A receptor in Sprague-Dawley rat cortical membrane by liquid scintillation counting
Method in brief: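 Cerebral cortex membranes from male Sprague-Dawley rats (200-250 g), 50 μg/well. Incubated with 1 nM [3H]ketanserin in 50 mM Tris-HCl, 10 mM MgCl2, pH 7.4, for 1 h at 37 °C with shaking. Filtered on PEI-soaked GF/B and counted by scintillation. Nonspecific binding with 10 μM mianserin. Ki by Cheng-Prusoff; mean of two experiments in duplicate.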

[15] = Blood clearance in Sprague-Dawley rat at 1 mg/kg, iv and 3 mg/kg, po; assay type: ADME, organism-based; details: whole blood; method in brief: as §3
[16] = Plasma concentration at Tmax in Sprague-Dawley rat hypnotic model at 1 mg/kg, po administered during active phase; assay type: ADME, organism-based; set-up: dose 1 mg/kg, route oral
[17] = Volume of distribution at steady state in Sprague-Dawley rat at 1 mg/kg, iv and 3 mg/kg, po; assay type: ADME, organism-based; details: in vivo, read-out: Vdss; method in brief: as §3
[18] = Oral bioavailability in Sprague-Dawley rat at 3 mg/kg; assay type: ADME, organism-based; details: in vivo; method in brief: as §3
Rattus norvegicus [19] = test: Hypnotic activity in Sprague-Dawley rat assessed as non-rapid eye movement latency period at 10 mg/kg, po administered during active phase; assay type: functional; method in brief: as §2
[20] = Ratio of drug level in brain to blood in Sprague-Dawley rat at 0.5 mg/kg, iv and 1 mg/kg, po; assay type: ADME, organism-based; details: read-out: BBR; method in brief: as §4
[21] = Volume of distribution at steady state in Sprague-Dawley rat at 0.5 mg/kg, iv and 1 mg/kg, po; assay type: ADME, organism-based; details: in vivo, read-out: Vdss; method in brief: as §3
[22] = Half life in Sprague-Dawley rat at 0.5 mg/kg, iv and 1 mg/kg, po; assay type: ADME, organism-based; details: in vivo; method in brief: as §3
[23] = Blood clearance in Sprague-Dawley rat at 0.5 mg/kg, iv and 1 mg/kg, po; assay type: ADME, organism-based; details: whole blood; method in brief: as §3
[24] = Oral bioavailability in Sprague-Dawley rat at 1 mg/kg; assay type: ADME, organism-based; details: in vivo; method in brief: as §3
[25] = Cmax in Sprague-Dawley rat hypnotic model at 1 mg/kg, po administered during active phase measured after 2 hrs; assay type: ADME, organism-based; set-up: dose 1 mg/kg, route oral; details: in vivo

Sequence of 5-hydroxytryptamine receptor 2A (P14842 whole entry): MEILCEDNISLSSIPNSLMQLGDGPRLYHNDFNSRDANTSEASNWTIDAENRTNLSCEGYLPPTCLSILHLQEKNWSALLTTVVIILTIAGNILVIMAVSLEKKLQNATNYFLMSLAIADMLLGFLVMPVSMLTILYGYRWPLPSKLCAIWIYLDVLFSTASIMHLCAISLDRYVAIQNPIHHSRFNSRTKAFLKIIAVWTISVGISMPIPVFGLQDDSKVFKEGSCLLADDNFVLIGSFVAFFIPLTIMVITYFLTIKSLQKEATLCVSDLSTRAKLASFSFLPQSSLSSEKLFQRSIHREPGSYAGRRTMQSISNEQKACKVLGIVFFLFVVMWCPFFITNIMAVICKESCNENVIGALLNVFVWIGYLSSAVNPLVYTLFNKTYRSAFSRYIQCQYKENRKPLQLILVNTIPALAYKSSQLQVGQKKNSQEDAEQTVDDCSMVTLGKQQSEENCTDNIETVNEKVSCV

Cmax [6] [ng/mL]	Cmax [13] [ng/mL]	Ki [14] [nM]	Cmax [16] [ng/mL]	Kp [20]	Vd [21] [L/kg]	half-life [22] [h]	clearance [23] [mL/min/kg]	bioavailability [24] [%]	SMILES	Activity (Rattus norvegicus [1]) [%]	Activity (Rattus norvegicus [2]) [%]	Time (Rattus norvegicus [3]) [min]	Time (Rattus norvegicus [5]) [min]	Activity (Rattus norvegicus [8]) [%]	Activity (Rattus norvegicus [9]) [%]	Activity (Rattus norvegicus [10]) [%]	Activity (Rattus norvegicus [11]) [%]	Time (Rattus norvegicus [19]) [min]	other results
1220	417	33.1	127	–	–	–	–	–	O=C(O)C1CN(C2CC[C@]3(Cc4ccccc4Cc4ccccc43)C2)C1 (some centres not stated)	66	45	14.6	145.2	16	47	24	0.9	33.5	half-life [4]: 3.1 h; Kp [7]: 0.1; Cmax [12]: 626 ng/mL; clearance [15]: 9 mL/min/kg; Vd [17]: 2.1 L/kg; bioavailability [18]: 54%
–	–	33.9	–	0.2	1.9	1.9	13	100	O=C(O)C1CN(C2CCC3(Cc4ccccc4Oc4ccccc43)C2)C1 (configuration not stated)	–	–	16.2	155.7	–	–	–	–	31.5	–
755	303	33.9	119	0.5	2.9	1.9	21	65	O=C(O)C1CCN(C2CC[C@]3(Cc4ccccc4Cc4ccccc43)C2)CC1 (some centres not stated)	55	35	12.6	105.2	30	18	5.6	0	34.6	Cmax [25]: 216 ng/mL
